How the values were obtained:
Format in all cases: functional
Mus musculus [1] = assay: Antinociceptive activity in ip dosed Swiss albino mouse assessed as latency time after 15 mins by tail flick method
Method in brief: (§1)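 Swiss albino mice (20–25 g) received compounds ip at 9.5–12.58 mg/kg in 0.2% Tween suspension. Tail-flick latency to radiant heat was measured, with stimulus intensity set to give a 3–4 s baseline. Readings were taken just before injection and at 15, 30, 60 and 120 min after. Significance was assessed by Student's t test.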

Mus musculus [2] = assay: Antinociceptive activity in ip dosed Swiss albino mouse assessed as latency time after 15 mins by hot plate method
Method in brief: (§2)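 Swiss albino mice (20–25 g) were housed 7 days at 30 ± 1 °C before testing, in groups of six. Compounds were given ip at 9.5–12.58 mg/kg as a 0.2% Tween suspension. Mice were placed on a 55 ± 0.5 °C hot plate before dosing and at 15, 30, 60 and 120 min after dosing, with a 15 s cut-off. Significance was assessed by Student's t test.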

Mus musculus [3] = assay: Antinociceptive activity in ip dosed Swiss albino mouse assessed as latency time by tail flick method; method in brief: as §1
Mus musculus [4] = assay: Antinociceptive activity in ip dosed Swiss albino mouse assessed as latency time after 120 mins by tail flick method; method in brief: as §1
Mus musculus [5] = assay: Antinociceptive activity in ip dosed Swiss albino mouse assessed as latency time by hot plate method; method in brief: as §2
Rattus norvegicus [6] = assay: Antiinflammatory activity assessed as reduction of carrageenan-induced paw volume in Wistar rat at 10 mg/kg, ip after 3 hrs; settings: route intraperitoneal
Rattus norvegicus [7] = assay: Antiinflammatory activity assessed as reduction of carrageenan-induced paw volume in intraperitoneally dosed Wistar rat after 3 hrs; design: scale not given: the % may be the effect or the level left
Method in brief: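 Wistar rats of either sex (120–150 g) were dosed ip with compounds at 9.5–12.58 mg/kg in 0.2% Tween suspension. After 1 h, 0.05 ml of 1.0% w/v carrageenan in 0.9% NaCl was injected into the left hind paw. Paw volume was measured by mercury-displacement plethysmometry before injection and at 1, 2 and 3 h. Percent inhibition of the 3 h swelling was calculated.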

Mus musculus [8] = assay: Antinociceptive activity in ip dosed Swiss albino mouse assessed as latency time after 60 mins by hot plate method; method in brief: as §2
Mus musculus [9] = assay: Antinociceptive activity in ip dosed Swiss albino mouse assessed as latency time after 120 mins by hot plate method; method in brief: as §2
Mus musculus [10] = assay: Antinociceptive activity in ip dosed Swiss albino mouse assessed as latency time after 60 mins by tail flick method; method in brief: as §1
Mus musculus [11] = assay: Antinociceptive activity in ip dosed Swiss albino mouse assessed as latency time after 30 mins by hot plate method; method in brief: as §2
Mus musculus [12] = assay: Antinociceptive activity in ip dosed Swiss albino mouse assessed as latency time after 30 mins by tail flick method; method in brief: as §1

Row | SMILES | Activity (Mus musculus [1]) [s] | Activity (Mus musculus [2]) [s] | Activity (Mus musculus [3]) [s] | Activity (Mus musculus [4]) [s] | Activity (Mus musculus [5]) [s] | inhibition in vivo at 10 mg/kg (Rattus norvegicus [6]) [%] | Activity (Rattus norvegicus [7]) [%] | Activity (Mus musculus [8]) [s] | Activity (Mus musculus [9]) [s] | Activity (Mus musculus [10]) [s] | Activity (Mus musculus [11]) [s] | Activity (Mus musculus [12]) [s]
1 | C(=C\c1nc(-c2ccccc2)c(-c2ccccc2)[nH]1)/c1ccccc1 | 4.28 | 5.17 | 4.16 | 4.75 | 4.67 | 55.8 | 55.82 | 5.94 | 6.12 | 4.68 | 5.58 | 
2 | COc1ccc(-c2nc(-c3ccccc3)c(-c3ccccc3)[nH]2)cc1 | 4.98 | 5.02 | 4.58 | 10.83 | 4.87 | 86 | 86.05 | 9.67 | 10.87 | 9.17 | 7.89 | 7.45
3 | COc1ccc2c(c1)c(CC(=O)O)c(C)n2C(=O)c1ccc(Cl)cc1 [INDOMETHACIN] |  |  |  |  |  | 95.3 |  |  |  |  |  | 
4 | O=[N+]([O-])c1ccc(-c2nc(-c3ccccc3)c(-c3ccccc3)[nH]2)cc1 | 4.14 | 4.6 | 4.13 | 5.13 | 4.37 |  | 25.59 | 5.82 | 5.83 | 5.12 | 4.66 | 5.09
5 | Nc1ccc(-c2nc(-c3ccccc3)c(-c3ccccc3)[nH]2)cc1 | 4.27 | 4.69 | 4.22 | 10.05 | 4.48 |  | 81.4 | 8.25 | 10.08 | 7.77 | 7.01 | 6.18

Source: ChEMBL document CHEMBL1144541, “Antinociceptive and antiinflammatory activities and QSAR studies on 2-substituted-4,5-diphenyl-1H-imidazoles” (2007)
